Results: ChEMBL document CHEMBL1152422, “Cytotoxic triterpenoids from the rhizomes of Astilbe chinensis” (J Nat Prod, 2009)
pIC50: −log10 of the molar value.

What was measured:
Assay type in all cases: functional, cell-based
HL-60 = assay: Cytotoxicity against human HL60 cells by rapid colorimetric assay
How it was run: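 HL-60 human promyelocytic leukaemia cells were maintained in IMDM with 20% FBS at 37 °C in a CO2 incubator before testing against the cell panel.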

SNU1 = assay: Cytotoxicity against human SNU1 cells by rapid colorimetric assay
How it was run: (§1)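 A549, SNU-1, K562 and HepG2 cells were grown in RPMI1640 and MEM with 10% FBS at 37 °C in a CO2 incubator before testing against the cell panel.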

K562 = assay: Cytotoxicity against human K562 cells by rapid colorimetric assay; how it was run: as §1
A549 = assay: Cytotoxicity against human A549 cells by rapid colorimetric assay; how it was run: as §1
HepG2 = assay: Cytotoxicity against human HepG2 cells by rapid colorimetric assay; how it was run: as §1

Q: How did the pIC50 (HL-60) turn out when `CC1(C)CC[C@]2(C)CC[C@]3(C(=O)O)C(=CC[C@@H]4[C@@]5(C)CC[C@H](O)[C@](C)(CO)[C@@H]5CC[C@]43C)[C@@H]2C1` was run?
A: < 5.00

Q: What about the pIC50 (SNU1) of the same molecule?
A: < 5.00

Q: And the pIC50 (K562)?
A: < 5.00

Q: What about the pIC50 (A549) of the same molecule?
A: < 5.00

Q: And the pIC50 (HepG2)?
A: < 5.00

Q: How did the pIC50 (HL-60) turn out when `C=C1[C@@H]2[C@H](O)C[C@]3(C)[C@H](CC=C4[C@@H]5CC(C)(C)CC[C@]5(C)CC[C@]43C(=O)O)[C@@]2(C)CC[C@@H]1O` was run?
A: < 5.00

Q: And the pIC50 (SNU1)?
A: < 5.00

Q: What about the pIC50 (K562) of the same molecule?
A: < 5.00

Q: What about the pIC50 (A549) of the same molecule?
A: < 5.00

Q: What about the pIC50 (HepG2) of the same molecule?
A: < 5.00

Q: How did the pIC50 (HL-60) turn out when `CC1(C)CC[C@]2(C)CC[C@]3(C(=O)O)C(=CC[C@@H]4[C@@]5(C)CC[C@H](O)[C@@](C)(CO)[C@@H]5[C@H](O)C[C@]43C)[C@@H]2C1` was run?
A: 5.46

Q: What about the pIC50 (SNU1) of the same molecule?
A: < 5.00

Q: What about the pIC50 (K562) of the same molecule?
A: < 5.00

Q: What about the pIC50 (A549) of the same molecule?
A: < 5.00

Q: What about the pIC50 (HepG2) of the same molecule?
A: < 5.00

Q: `CC1(C)CC[C@]2(C)CC[C@]3(C(=O)O)C(=CC[C@@H]4[C@@]5(C)CC[C@H](O)C(C)(C)[C@@H]5CC[C@]43C)[C@@H]2C1` was tested. Which pIC50 (HL-60) did it give?
A: 5.05

Q: What about the pIC50 (SNU1) of the same molecule?
A: 5.03

Q: What about the pIC50 (K562) of the same molecule?
A: < 5.00

Q: And the pIC50 (A549)?
A: < 5.00

Q: What about the pIC50 (HepG2) of the same molecule?
A: < 5.00

Q: What does the source list for `CC(=O)O[C@@H]1CC[C@]2(C)[C@H]3CC=C4[C@@H]5[C@@H](C)[C@H](C)CC[C@]5(C)CC[C@@]4(C(=O)O)[C@]3(C)CC[C@H]2C1(C)C`?
A: pIC50 (HL-60): 5.41; pIC50 (SNU1): < 5.00; pIC50 (K562): < 5.00; pIC50 (A549): < 5.00; pIC50 (HepG2): < 5.00

Q: With `CC(=O)O[C@H]1CC[C@]2(C)[C@H]3CC=C4[C@@H]5[C@@H](C)[C@H](C)CC[C@]5(C)CC[C@@]4(C(=O)O)[C@]3(C)C[C@@H](O)[C@H]2C1(C)C` as the molecule, how does the pIC50 (HL-60) read?
A: 5.02

Q: What about the pIC50 (SNU1) of the same molecule?
A: < 5.00

Q: What about the pIC50 (K562) of the same molecule?
A: < 5.00

Q: And the pIC50 (A549)?
A: < 5.00

Q: And the pIC50 (HepG2)?
A: < 5.00

Q: With `C[C@H]1[C@H](C)CC[C@]2(C)CC[C@]3(C(=O)O)C(=CC[C@@H]4[C@@]5(C)CC[C@H](O)[C@](C)(CO)[C@@H]5[C@H](O)C[C@]43C)[C@H]12` as the molecule, how does the pIC50 (HL-60) read?
A: < 5.00

Q: What about the pIC50 (SNU1) of the same molecule?
A: < 5.00

Q: And the pIC50 (K562)?
A: < 5.00

Q: What about the pIC50 (A549) of the same molecule?
A: < 5.00

Q: What about the pIC50 (HepG2) of the same molecule?
A: < 5.00

Q: `CC(=O)O[C@@H]1CC[C@]2(C)[C@H]3CC=C4[C@@H]5CC(C)(C)CC[C@]5(C)CC[C@@]4(C(=O)O)[C@]3(C)CC[C@H]2C1(C)C` was tested. Which pIC50 (HL-60) did it give?
A: 5.03

Q: And the pIC50 (SNU1)?
A: < 5.00

Q: What about the pIC50 (K562) of the same molecule?
A: < 5.00

Q: What about the pIC50 (A549) of the same molecule?
A: < 5.00

Q: What about the pIC50 (HepG2) of the same molecule?
A: < 5.00

Q: How did the pIC50 (HL-60) turn out when `C[C@H]1[C@H](C)CC[C@]2(C)CC[C@]3(C(=O)O)C(=CC[C@@H]4[C@@]5(C)CC[C@H](O)C(C)(C)[C@@H]5CC[C@]43C)[C@H]12` was run?
A: 5.09

Q: What about the pIC50 (SNU1) of the same molecule?
A: < 5.00

Q: And the pIC50 (K562)?
A: < 5.00

Q: What about the pIC50 (A549) of the same molecule?
A: < 5.00

Q: And the pIC50 (HepG2)?
A: < 5.00

Q: How did the pIC50 (HL-60) turn out when `CC(=O)O[C@H]1CC[C@]2(C)[C@H]3CC=C4[C@@H]5CC(C)(C)CC[C@]5(C)CC[C@@]4(C(=O)O)[C@]3(C)C[C@@H](O)[C@H]2C1(C)C` was run?
A: 5.29

Q: What about the pIC50 (SNU1) of the same molecule?
A: < 5.00

Q: And the pIC50 (K562)?
A: < 5.00

Q: What about the pIC50 (A549) of the same molecule?
A: < 5.00

Q: And the pIC50 (HepG2)?
A: < 5.00

Q: With `COc1cccc2c1C(=O)c1c(O)c3c(c(O)c1C2=O)C[C@@](O)(C(=O)CO)C[C@@H]3O[C@H]1C[C@H](N)[C@H](O)[C@H](C)O1` [DOXORUBICIN] as the molecule, how does the pIC50 (SNU1) read?
A: 5.40

Q: What about the pIC50 (K562) of the same molecule?
A: 5.60

Q: What about the pIC50 (A549) of the same molecule?
A: 5.66

Q: Which results are given for `CC(=O)O[C@H]1CC[C@]2(C)[C@H]3CC=C4[C@@H]5[C@@H](C)[C@H](C)CC[C@]5(C)CC[C@@]4(C(=O)O)[C@]3(C)CC[C@H]2C1(C)C`?
A: pIC50 (HL-60): 5.03; pIC50 (SNU1): < 5.00; pIC50 (K562): < 5.00; pIC50 (A549): < 5.00; pIC50 (HepG2): < 5.00

Q: How did the pIC50 (HL-60) turn out when `CC1(C)CC[C@]2(C)CC[C@]3(C(=O)O)C(=CC[C@@H]4[C@@]5(C)CC[C@@H](O)C(C)(C)C5=CC[C@]43C)[C@@H]2C1` was run?
A: < 5.00

Q: What about the pIC50 (SNU1) of the same molecule?
A: < 5.00

Q: And the pIC50 (K562)?
A: < 5.00

Q: And the pIC50 (A549)?
A: < 5.00

Q: What about the pIC50 (HepG2) of the same molecule?
A: < 5.00

Q: How did the pIC50 (HL-60) turn out when `CC[C@@]1(O)C(=O)OCc2c1cc1n(c2=O)Cc2cc3ccccc3nc2-1` [CAMPTOTHECIN] was run?
A: 6.10
